In all, about 340,000 compounds went through this assay and about 3,000 (0.88%) were called active.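 The calls were made as follows: active = inhibition above about 50% at 20 µM (limit read from the data); inactive = the rest.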 What follows is part of a selection rich in actives, with near analogues and random picks from the rest.

Chain of Carboxy-terminal domain RNA polymerase II polypeptide A small phosphatase 1 (Homo sapiens) (Q9GZU7 76-261 limits assumed): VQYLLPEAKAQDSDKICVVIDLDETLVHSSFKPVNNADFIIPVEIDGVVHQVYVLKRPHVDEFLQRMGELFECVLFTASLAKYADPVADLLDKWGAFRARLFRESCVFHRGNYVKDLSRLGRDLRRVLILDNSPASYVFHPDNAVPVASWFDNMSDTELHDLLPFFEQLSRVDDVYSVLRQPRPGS

The test concerns the target Carboxy-terminal domain RNA polymerase II polypeptide A small phosphatase 1 (Homo sapiens) (UniProt Q9GZU7). The test is described as follows: inhibition of human SCP1 dephosphorylation activity – biochemical, colorimetric, uHTS, primary screen (AID 493091).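 Also: plate controls were DMSO wells with enzyme for no effect and wells lacking enzyme for full effect.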 As to conditions: Recombinant Scp1, phosphopeptide, malachite green phosphate absorbance; at 20 µM; stronger effect = higher value. The procedure, abridged:
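System: SCP-1 catalytic domain; Reagent: Phospho 17-mer peptide substrate; Doses: one concentration, 20 µM, with 1.0% DMSO; Incubation: 45 min room-temperature reaction, 5 min colour, 30 min stabiliser; Signal: Phosphate-binding colour reagent, absorbance read at 630 nm.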
Usually inhibition stands for the relative decrease from the control value, in per cent. In the case of `CCOC(=O)c1c(NC(=O)CNC2CCCc3ccccc32)sc(C(N)=O)c1C` (stereo not drawn), the inhibition is -9.44% (inactive).

Regarding `NC(=O)CCN1CCN(S(=O)(=O)/C=C/c2ccccc2)CC1`, the inhibition is 5.89% (inactive).

For the compound `Cc1ccc(-c2nc(CS(=O)CC(=O)N3CCN(c4ncccn4)CC3)c(C)o2)cc1` (stereo not drawn), the inhibition was 13.2% (inactive).

With `CCOc1cc2[nH]c(=S)n(CCCN3CCCC3=O)c(=O)c2cc1OCC`, the inhibition is -8.04% (inactive).

As to `CCOC(=O)C1CCN(C(=O)C2CCCN(S(=O)(=O)c3ccc(OC)c(Cl)c3)C2)CC1` (stereo not drawn), the inhibition is -4.52% (inactive).

With `CC(C)(C)c1cc2cccnc2n1Cc1cccc(F)c1`, the inhibition is -1.78% (inactive).

In the case of `Cc1ccnc(-n2sc3ccccc3c2=O)n1`, the inhibition was 70.8% (active).

Consider `CS(=O)(=O)C1=NN2C(=N)/C(=C\c3ccc(OCCOc4ccccc4)cc3)C(=O)N=C2S1`, for which the inhibition is 50.3% (active).

Consider `CCC(C)N1CC(=O)N2Cc3[nH]c4ccccc4c3C[C@H]2C1=O` (stereo partly drawn), for which the inhibition is -3.96% (inactive).

On to `COc1ccccc1NC(=O)c1ccc(N2CC3CC(C2)c2cccc(=O)n2C3)c(NC(=O)c2cccnc2)c1` (stereo not drawn), for which the inhibition is -3.99% (inactive).

Take `C[C@@H]1CN([C@@H](C)CO)C(=O)c2cc(NC(=O)C3CC3)ccc2O[C@H]1CN(C)C`: the inhibition is -8.19% (inactive).

As to `Cc1ccc(-c2nnc(CN3CCN(C)CC3)o2)cc1`, the inhibition was -6% (inactive).

For `CCOc1ccc(C(=O)CCN2CCOCC2)cc1`, the inhibition is -2.17% (inactive).

For `O=C(c1ccccc1)c1ccc(C(=O)N2CCN(c3ccccc3)CC2)cc1`, the inhibition was 0.99% (inactive).

On to `CCOc1cc(C2C(C(=O)OC(C)C)=C(C)NC3=C2C(=O)CCC3)cc([N+](=O)[O-])c1O` (stereo not drawn), for which the inhibition was -7.32% (inactive).

For the compound `COc1cccc(NC(=O)CN(C)C(=O)/C=C/c2cn(-c3ccccc3)nc2-c2cccs2)c1`, the inhibition is -11.8% (inactive).

For the compound `Cc1ccc(N2C(=O)N3[C@@H]4c5ccccc5OC[C@@H]4[C@@H](c4ccccc4)[C@@]3(C)C2=O)cc1`, the inhibition was -17.6% (inactive).

Take `c1ccc(CSc2nnc(-c3ccco3)c(-c3ccco3)n2)cc1`: the inhibition was 79.2% (active).

On to `CN(c1ccccc1)S(=O)(=O)c1ccc(Cl)c(C(=O)OCC(=O)NCc2ccco2)c1`, for which the inhibition was 81.1% (active).

`Cc1c(C)c2ccc(OCC(=O)N3CCC(C(=O)O)CC3)c(C)c2oc1=O`: the inhibition was 1.4% (inactive).

Consider `O=S(=O)(Nc1ccccc1Cl)c1cccc2nsnc12`, for which the inhibition was 67% (active).

As for `CCOC(=O)C(=Cc1ccccc1OC)C(=O)OCC`, the inhibition was -0.82% (inactive).

Regarding `COc1cccc2sc(N(CCCN(C)C)C(=O)C(c3ccccc3)c3ccccc3)nc12`, the inhibition is 59.4% (active).

For the compound `O=C(c1ccc(CS(=O)(=O)c2ccccc2)o1)N1CCN(c2ccccc2)CC1`, the inhibition is 62.1% (active).

Consider `Cc1c(CCC(=O)O)c(=O)oc2c(C)c(OCc3ccccc3Cl)ccc12`, for which the inhibition is 97.5% (active).

With `O=C(Oc1ccc2c(c1)CCC2)N1CCOCC1`, the inhibition was -4.77% (inactive).

Regarding `N/C(=N\OC(=O)Cc1ccccc1[N+](=O)[O-])c1ccc(Br)cc1`, the inhibition is -4.88% (inactive).

Regarding `CCCC(C(=O)N1CCOCC1)N1C(=O)C2C3C=CC(C3)C2C1=O` (stereo not drawn), the inhibition is 1.46% (inactive).

For the compound `CC1CCCCC1NC(=O)C1CCCN1S(=O)(=O)c1cccc2nsnc12` (stereo not drawn), the inhibition was -9.08% (inactive).

On to `CCCNC(=O)CCc1c(C)nc2c(c(C)nn2-c2ccccc2)c1C`, for which the inhibition was -19% (inactive).

Consider `N=C1C(=O)OCC1c1ccccc1NC(=O)CN1CCCCC1` (stereo not drawn), for which the inhibition is -9.11% (inactive).

As for `O=C(/C=C/c1cccc([N+](=O)[O-])c1)NCCSCc1ccco1`, the inhibition was -5.27% (inactive).

On to `Cc1nnc(SCC2=C(C(=O)O)N3C(=O)C(NC(=O)Cn4nc(C)c(Cl)c4C)C3SC2)s1` (stereo not drawn), for which the inhibition was 14.4% (inactive).

For `Cc1ccn2c(=O)nc(SCC(=O)NCc3ccc4c(c3)OCO4)nc2c1`, the inhibition was 73.6% (active).

`CCCn1nc(NS(=O)(=O)c2ccc(F)cc2)c2cc3ccccc3nc21`: the inhibition was 3.78% (inactive).

Consider `COC(=O)CSc1ccc2nnc(CCNS(=O)(=O)c3ccc(C)cc3)n2n1`, for which the inhibition was -10.5% (inactive).

As to `CC1CCCCC1NC(=O)c1cn(C)c2ccc(S(=O)(=O)N3CCOCC3)cc2c1=O` (stereo not drawn), the inhibition is -8.17% (inactive).

For `O=C(N/N=C/c1ccc(Cl)c(Cl)c1)c1ccc2nc[nH]c2c1`, the inhibition is 2.5% (inactive).

With `CC(=O)c1sc2nc(SCC(=O)N3CCCCC3)[nH]c(=O)c2c1C`, the inhibition was 7.94% (inactive).

With `COc1ccc(C(=O)C2CCCN(Cc3cccn3-c3ccccn3)C2)c(C)c1` (stereo not drawn), the inhibition was -4.92% (inactive).

As for `Cc1ccc(CNC(=O)Cn2cnc3c(NCc4ccccc4)ncnc32)o1`, the inhibition is 1.29% (inactive).

For `O=C(Cn1cnc([N+](=O)[O-])n1)NCCc1ccccc1`, the inhibition was -2.5% (inactive).

For `Cc1nnc2n1N=C(c1ccc3c(c1)NC(=O)CO3)CS2`, the inhibition is -2.49% (inactive).

With `COc1cc(/C=C/C2=CC(C)(C)NC(=S)N2)cc(OC)c1OC`, the inhibition is 83.9% (active).

On to `COc1ccccc1OCCOc1ccc(/C=C2\C(=N)N3N=C(C)SC3=NC2=O)cc1`, for which the inhibition is -7.04% (inactive).

As to `CC1CCN(c2ccc(C(=O)Nc3nnc(C4CC4)s3)cc2[N+](=O)[O-])CC1`, the inhibition was -0.75% (inactive).

As for `CN(C)C(CNC(=O)c1ccc(S(=O)(=O)NCc2ccco2)cc1)c1ccccc1` (stereo not drawn), the inhibition was -0.87% (inactive).

Regarding `COC(=O)/C=C\C(=O)Nc1cccc([N+](=O)[O-])c1`, the inhibition was -2.7% (inactive).

Consider `O=C(CCC(=O)N/N=C/c1ccc(Br)o1)N/N=C/c1ccc(Br)o1`, for which the inhibition is 55% (active).

Turning to `COc1ccc(CC(=O)N2N=C(C)CC2(O)C(F)(F)F)cc1` (stereo not drawn), the inhibition is -2.15% (inactive).

Turning to `COc1ccc(S(=O)(=O)N2CCN(C(=O)c3cc(C)oc3C)CC2)cc1`, the inhibition is -8.28% (inactive).

Turning to `COc1ccc(-n2cnnc2SCC(=O)Nc2cccc([N+](=O)[O-])c2)cc1`, the inhibition is -10.7% (inactive).

Consider `Cc1cccc(NC(=O)CSc2nc3c(c(=O)[nH]2)CCC3)c1C`, for which the inhibition was -1.16% (inactive).

The values are drawn from PubChem BioAssay AID493091 (Sanford-Burnham Center for Chemical Genomics, 2011).
